Source: PubChem BioAssay
An excerpt weighted towards active compounds, which were near 3.3% of everything screened.
PglD inh: C. jejuni PglD acetyltransferase inhibitors, primary screen, biochemical, DTNB colorimetric, single point. AID 602405, 2012. hit rate 0.098% among 360,000. inhibition, % at 12.5 µM. UDP-N-acetylbacillosamine N-acetyltransferase PglD (Campylobacter jejuni). purified PglD enzyme, DTNB colorimetric CoA detection; in the data active means inhibition above about 16%, passing the limit was not always enough; inconclusive means no clear call, values can overlap the other calls
E-sel inducer: E-selectin induction in HUVECs, primary screen, imaging, HUVEC, immunofluorescence imaging, single point | P16581 | hit rate 0.37% among 260,000 | normalized: neutral wells 0, TNF-alpha wells 100 | AID 686992, 2013 | activation, % at 7.58 µM;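 active means mean E-selectin-positive cell signal at least 10% of the positive control, reached in at least 60% of replicates, without over 20% cell loss; inconclusive means no rule given, readout overlaps actives, possibly toxicity-flagged; inactive means the rest, including those meeting only one limit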
Target sequence (P16581 whole entry, looked up): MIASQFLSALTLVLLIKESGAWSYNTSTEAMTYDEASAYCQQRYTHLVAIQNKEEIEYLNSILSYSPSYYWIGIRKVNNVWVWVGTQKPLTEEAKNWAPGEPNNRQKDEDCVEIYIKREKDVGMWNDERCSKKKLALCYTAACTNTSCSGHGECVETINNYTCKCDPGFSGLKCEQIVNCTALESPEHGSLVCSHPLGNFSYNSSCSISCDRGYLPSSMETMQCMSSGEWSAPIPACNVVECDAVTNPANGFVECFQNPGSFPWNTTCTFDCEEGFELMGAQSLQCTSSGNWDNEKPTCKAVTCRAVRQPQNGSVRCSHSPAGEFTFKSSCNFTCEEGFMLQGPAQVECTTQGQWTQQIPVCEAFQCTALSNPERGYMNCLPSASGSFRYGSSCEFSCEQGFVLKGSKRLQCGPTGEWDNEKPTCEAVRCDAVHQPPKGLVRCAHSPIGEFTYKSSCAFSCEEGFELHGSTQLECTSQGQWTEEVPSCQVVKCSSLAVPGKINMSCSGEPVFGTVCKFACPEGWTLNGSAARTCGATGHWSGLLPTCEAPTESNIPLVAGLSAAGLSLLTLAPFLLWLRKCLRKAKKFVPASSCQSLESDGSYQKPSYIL
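Assay system: HUVEC primary endothelial cells. Input: 3,000 HUVEC seeded per well. Doses: one compound dose added by pin transfer. Read-out basis: % PE-positive cells. Benchmarks: TNF-alpha high, DMSO low. Detection: immunofluorescence imaging. Buffer or medium: EGM-2, gelatin.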
FGF22 binding: binders of human FGF22 protein, primary screen, FGF22 synaptogenesis inhibitor project, biophysical, thermal shift, single point | Fibroblast growth factor 22 (Homo sapiens), Q9HCT0 | recombinant FGF22 thermal shift, SYPRO orange fluorescence; percent of sucrose octasulfate shift, DMSO zero | activity (Tm shift, normalised), % at 9.99 µM | hit rate 1.5% among 340,000;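 active means mean Tm shift, scaled 0 neutral to 100 positive control, at about 1.3% or above, every replicate too, limit read from the data; inconclusive means no clear call, values can overlap the other calls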
Statin myotox sup: suppressors of statin myotoxicity in C2C12 myotubes, primary screen, cell-based, single point, plate reader; C2C12 myotubes + simvastatin, ATP luminescence, 48 h; scaled: DMSO 0, geranylgeraniol control 100; hit rate 0.78% among 330,000; AID 602340, 2012; rescue of ATP level, % at 7.49 µM;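 active means mean ATP rescue above about 67%, or every replicate alone reaching that limit, limit read from the data, passing the limit was not always enough; inconclusive means no clear call, values can overlap the other calls; inactive means mean under the limit and some replicate under it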;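 further: myotubes were challenged with 10 µM simvastatin during compound exposure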
DENV2 CPE rescue: inhibitors of DENV2 cytopathic effect, primary screen, cell-based, plate reader, single concentration; DENV2-infected cells, cytopathic effect rescue; CPE inhibition, % at 9.99 µM; hit rate 1.7% among 350,000; AID 651640, 2012; in the data active means CPE inhibition above about 20%, passing the limit was not always enough; inconclusive means no clear call, values can overlap the other calls; tested in BHK-21 cells;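 further: 0% = median of neutral control wells and 100% = median of positive control wells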
Xi reactivation: activators of inactive X chromosome reactivation, primary screen, imaging, XiGFP fibroblasts, GFP high-content imaging, set 2; hit rate 0.055% among 360,000; activation, % at 7.58 µM; XiGFP mouse fibroblasts, % GFP-positive cells imaging, 3 d; cells co-treated with 5-aza-dC sensitizer; scaled so ellipticine positive control = 100%;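 active means mean normalized replicate activation at least 10% and every replicate at or above 10%; inconclusive means only one of the two criteria met; inactive means mean below 10% and not all replicates reach 10%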;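 further: 0% = median of on-plate neutral control wells and 100% = ellipticine 6 µM median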
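System: 68-5-11 XiGFP fibroblast line | Buffer or medium: DMEM containing 5-aza-dC | Compound: Single point | Times: Compounds 3 days, fix/stain 15 min at room temperature | Benchmarks: Positive control ellipticine, 6 µM final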
* marks the source's active call; other numbers are inactive results; ? = inconclusive; . = not tested or not shown.

SMILES	PglD inh	E-sel inducer	FGF22 binding	Statin myotox sup	DENV2 CPE rescue	Xi reactivation
CO[C@@H]1CN(C)C(=O)c2ccc(NC(=O)C3CCC3)cc2OC[C@H](C)N(Cc2nccs2)C[C@H]1C	-2	0	0	-8	27*	0
CC(=O)N1[C@H](CO)[C@@H](c2ccccc2)C12CN(Cc1ccc(Cl)cc1)C2	.	.	.	.	.	0
Cc1ccc(N(CC(=O)NCCc2ccccc2)C(=O)c2csnn2)cc1	0	.	0	-5	-4	0
CO[C@H]1CN(C)C(=O)c2cc(NC(C)=O)ccc2OC[C@@H](C)N(C(=O)C2CCCCC2)C[C@H]1C	-1	0	0	4	0	0
COc1ccc(CC2(CO)CCN(Cc3ccc4nsnc4c3)CC2)cc1	.	.	43*	.	4	0
CCCC#Cc1ccc([C@@H]2[C@H]3CN(C(=O)Nc4ccc(F)cc4)CC(=O)N3[C@H]2CO)cc1	.	1	.	.	42*	0
CSCCC(NC(N)=O)C(=O)NCC1CCCCC1 (stereo not given)	-9	.	.	127*	.	.
C[C@@H]1CN([C@@H](C)CO)C(=O)c2cc(NC(=O)c3ccccc3)ccc2O[C@@H](C)CCCCO[C@H]1CN(C)Cc1ccc(C(F)(F)F)cc1	-4	0	0	.	49*	0
C[C@H](CO)N1C[C@H](C)[C@H](CN(C)S(=O)(=O)c2ccccc2)OCCCC[C@H](C)Oc2ccc(NS(=O)(=O)c3cccs3)cc2C1=O	0	.	0	.	13	0
CCSc1nc2sc3c(c2c(=O)n1CC)CCC3	7	.	1	-5	40*	0
Cc1ccc(OCC(=O)NNC(=O)[C@@H]2CCCC[C@@H]2C(=O)O)c(Br)c1	-2	1	0	8	-5	0
COc1cc2c3nnc(-c4ccccc4)c-3cn(Cc3ccc(F)cc3)c2cc1OC	.	.	44*	.	.	0
C[C@H](CO)N1C[C@H](C)[C@H](CN(C)S(=O)(=O)c2ccc(Cl)cc2)OCCCC[C@H](C)Oc2ccc(NC(=O)CCCN(C)C)cc2C1=O	-2	0	0	-82	21*	0
O=C(O)C1C2C=CC(C2)C1C(=O)NC(c1ccccc1)c1ccccc1 (stereo not given)	3	.	.	-6	.	.
CO[C@H]1CN(C)C(=O)c2cc(NC(=O)C3CC3)ccc2OC[C@@H](C)N(C(=O)c2ccccc2)C[C@@H]1C	1	0	0	4	14	0
CC/C(=N\NC(=O)c1ccc2c(c1)OCO2)c1ccccc1	4	1	0	15	33*	0
CCC(=O)N1CCC2(CC1)CN(Cc1cc(F)ccc1F)[C@H](CO)c1[nH]c3cc(OC)ccc3c12	.	0	0	.	-5	0
CCOc1ccc(C(=O)CCC(=O)NN2C(=O)NC3(CCCCC3)C2=O)cc1	2	0	0	11	2	0
Cc1ccc(C)c(NC(=O)C2CC3c4ccccc4C2c2ccccc23)c1 (stereo not given)	-5	.	.	130*	.	.
C[C@H]1CCCCO[C@H](CN(C)C(=O)Cc2ccccc2)[C@@H](C)CN([C@@H](C)CO)C(=O)c2cc(NS(=O)(=O)c3ccc(Cl)cc3)ccc2O1	-1	0	0	.	28*	1
COCCNC(=O)c1c(N)[nH]c(C(=O)c2ccc(Br)cc2)c1-c1ccc(Br)cc1	.	0	0	.	34*	0
O=C(Nc1nc(-c2ccco2)c(-c2ccco2)s1)c1ccc(F)cc1F	-2	0	0	13	68*	0
CCCc1cc(Nc2c(C)n(C)n(-c3ccccc3)c2=O)n2c(nc3ccccc32)c1C#N	1	0	.	104*	.	.
COc1ccc2c3c(n(C)c2c1)[C@@H](CO)N(C(=O)NC(C)C)CC31CCN(C(=O)NC(C)C)CC1	.	0	0	.	-5	0
COc1ccc(OCCN2C(=O)NC(C)(c3ccc(C)cc3)C2=O)cc1 (stereo not given)	-4	.	.	.	.	.
SMILES	PglD inh	E-sel inducer	FGF22 binding	Statin myotox sup	DENV2 CPE rescue	Xi reactivation
CCS(=O)(=O)Nc1cccc(C2=NN(S(C)(=O)=O)C(c3ccccc3)C2)c1 (stereo not given)	.	.	43*	.	12	0
Cc1ccc(SCc2nc(N)nc(Nc3ccccc3C)n2)c(C)c1	.	.	43*	2	3	0
O=C(c1cccnc1)N1C[C@H]2[C@@H](c3ccccc31)[C@@H](CO)N2Cc1ccc2c(c1)OCO2	-3	1	-1	1	26*	0
CN1CCN(C(=O)C[C@@H]2CC[C@H]3[C@@H](COC[C@@H](O)CN3Cc3ccc4c(c3)OCO4)O2)CC1	-1	0	0	-6	0	0
NC(=O)CC[C@@H]1NC(=O)[C@H](CO)NC(=O)c2cc([N+](=O)[O-])cc(I)c2OCC[C@@H](C(N)=O)NC1=O	-7	0	1	106*	.	0
CCn1cc(CN2CCN(Cc3cccc(OC)c3)C(CCO)C2)c(C)n1 (stereo not given)	.	2	43*	.	-1	0
C[C@@H]1CCCCO[C@H](CN(C)Cc2ccc(Cl)c(Cl)c2)[C@H](C)CN([C@@H](C)CO)C(=O)c2cc(NS(=O)(=O)c3ccccc3)ccc2O1	3	0	1	.	32*	-1
O=C(c1ccccc1F)N1CC[C@@H]2[C@H](CO)Nc3ccc(C#Cc4ccc(F)cc4)cc3[C@@H]21	2	0	0	-25	26*	0
CCOc1cccc(C2C(C(=O)c3ccco3)=C(O)C(=O)N2Cc2ccncc2)c1 (stereo not given)	-4	.	.	122*	.	.
CSc1nc2c(c(=O)[nH]1)C(c1ccc(Br)cc1)CC(=O)N2 (stereo not given)	-4	.	1	.	-5	0
CN(C)C(=O)c1ccc(-c2ccc3c(c2)[C@@H]2[C@@H](CCN2C(=O)C2CCCC2)[C@@H](CO)N3C)cc1	.	0	0	.	65*	0
CNC(=O)c1ccc(Nc2nnc(-c3ccc(C(N)=O)cc3)c3ccccc23)cc1	5	0	0	-17	19	0
O=C1CCCc2c1cc(C(=O)O)c(=O)n2-c1ccccc1	-3	.	43*	4	3	0
Cc1ccc(OS(=O)(=O)c2ccccc2)c(/C=N/N=C2\NC(=O)C(C)S2)c1 (stereo not given)	-2	.	.	134*	.	.
O=C(C1CC1)N1CC[C@@H]2[C@H]1c1cc(Br)ccc1N[C@@H]2CO	-3	0	.	8	36*	0
C[C@H]1CN([C@@H](C)CO)C(=O)Cc2cc(NC(=O)C3CCCCC3)ccc2O[C@@H]1CN(C)C(=O)NC1CCCCC1	3	2	0	7	3	0
